Screening results: PubChem, Johns Hopkins Ion Channel Center
Compounds with a hit are over-represented: about 4.1% of the library has one in this group of screens.
MrgX1 agonist: agonists of human MrgX1 receptor. Q96LB2. MrgX1-HEK293 cells, Fluo-4 calcium fluorescence, agonist mode; active compounds read high. AID 588627. 310,000 tested, 0.44% active. B-score at 10 µM;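 active = calcium response B-score plate-corrected fluorescence ratio at least 3 library SD, with starting fluorescence B-score inside 5 SD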
Target sequence (Q96LB2 whole entry, looked up): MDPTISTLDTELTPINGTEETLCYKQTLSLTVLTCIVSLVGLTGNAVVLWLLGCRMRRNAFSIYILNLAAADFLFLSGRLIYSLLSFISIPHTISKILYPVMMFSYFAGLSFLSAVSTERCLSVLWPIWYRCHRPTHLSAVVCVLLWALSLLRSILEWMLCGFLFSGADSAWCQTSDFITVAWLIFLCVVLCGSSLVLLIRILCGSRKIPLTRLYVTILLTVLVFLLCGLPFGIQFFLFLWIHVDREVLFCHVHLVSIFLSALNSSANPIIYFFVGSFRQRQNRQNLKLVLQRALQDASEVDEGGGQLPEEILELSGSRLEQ
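Assay system: stable human MrgX1 HEK293 cell line. Quantity: 15,000 cells per well. Schedule: cells plated overnight, dye loaded 0.5 h 37 °C, 0.5 h room temperature. Detection: Fluo-4 NW calcium-flux fluorescence, kinetic read. Read-out basis: peak-minus-minimum fluorescence over baseline, converted to B scores. Control set: positive and negative control wells on each plate.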
MrgX1 antag: human MrgX1 receptor antagonism, primary screen; B-score at 10 µM; Q96LB2; MRGX1-HEK293 calcium flux, Fluo-4, BAM8-22 antagonism; active compounds read low; 310,000 tested, 1.3% active;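 active = calcium-response B-score plate-corrected more than 3 library SD below zero, starting fluorescence within 5 deviations, no agonist response on first addition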;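 note: peak minus trough fluorescence over baseline after final BAM8-22 challenge near maximal dose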
RGS4 block: inhibitors of human RGS4. P49798. HEK293 M3R/RGS4 inducible, Fluo-4 calcium flux; active compounds read high; triggered by carbachol at its EC20. B-score at 10 µM. 310,000 tested, 0.45% active. AID 463165;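 active = B-score, a plate-corrected calcium signal, over three deviations above library mean, with baseline fluorescence within five deviations of library mean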;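 note: RGS4 expression induced by doxycycline in cells with stable M3 receptor; B-score is computed from the integrated fluorescence ratio over baseline after carbachol; higher B-score means a larger calcium signal and so more RGS4 inhibition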
Target sequence (P49798 whole entry, looked up): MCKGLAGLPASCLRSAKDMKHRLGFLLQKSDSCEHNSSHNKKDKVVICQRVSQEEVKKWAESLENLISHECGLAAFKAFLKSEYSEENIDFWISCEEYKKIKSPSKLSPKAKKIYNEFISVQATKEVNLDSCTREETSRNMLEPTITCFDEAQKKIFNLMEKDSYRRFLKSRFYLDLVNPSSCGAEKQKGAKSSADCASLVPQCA
MrgX1 allo act: human MrgX1 positive allosteric modulation, primary screen; Q96LB2; MrgX1-HEK293, Fluo-4 calcium flux, FDSS; active compounds read high; B-score at 10 µM; 310,000 tested, 0.63% active; AID 588675;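 active = plate-corrected calcium response at least 3 library SD above typical, normal starting fluorescence, not activating the receptor alone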;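 note: compound read alongside a low EC10 to EC30 dose of BAM8-22 agonist; peak minus trough fluorescence over baseline measured at the second addition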
Kir21 block: Kir2.1 (mouse) channel inhibition; P35561; HEK293-Kir2.1, FluxOR thallium flux fluorescence; active compounds read low; B-score at 10 µM; 310,000 tested, 0.85% active; AID 1672;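 active = fluorescence ratio B-score at or below minus 3 SD of library scores, with starting-brightness B-score within 2 SD, cut at about -4.2 in these data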;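 note: channel flux triggered by added potassium and thallium sulfate stimulus; B-score of peak minus minimum fluorescence over baseline after thallium stimulus; more negative B-score means stronger Kir2.1 block with less thallium influx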
RGS4 pot: RGS4 potentiation or activation. HEK293 M3R/inducible RGS4, carbachol calcium flux Fluo4; active compounds read low. B-score at 10 µM. 310,000 tested, 0.92% active. AID 463111;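 active = B-score of the integrated calcium signal more than 4 SD below the library mean, with starting fluorescence not abnormally high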;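 note: negative B-score means reduced calcium response which marks RGS4 activation or potentiation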
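test system = HEK293 cells with stable M3R and inducible RGS4 | schedule = recording 10 s baseline at 1 Hz, 100 s post-agonist | technique = Fluo4-AM (2 µM) calcium-flux fluorescence, kinetic read | measure = Agonist-evoked peak-minus-minimum fluorescence over baseline, integrated ratio, B score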
RGS4 block valid: validation of RGS4 inhibitors; shares compounds with RGS4 block; HEK293 M3R/RGS4, carbachol calcium Fluo-4 fluorescence; carbachol added at its EC20; 0 = buffer wells, 100 = carbachol control; calcium response, % at 10 µM; 1,700 tested, 65% active; AID 492999;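 active = duplicate-averaged calcium response above the buffer-only control mean plus 5 SD of those controls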;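 note: integrated fluorescence ratio F max minus min over baseline F0; higher response in RGS4-induced cells means RGS4 inhibition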
M3R Ca ctr: non-induced cell nonspecific activity of RGS4 inhibitors. shares compounds with RGS4 block. HEK293 M3R non-induced, carbachol calcium Fluo-4; submaximal (EC20) carbachol stimulus; buffer wells 0%, carbachol control wells 100%. activity (percent), % at 10 µM. 1,900 tested, 20% active; call rule not given here;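 note: RGS4 induction absent so cells express M3R without RGS4; higher means more calcium signal and flags a non-specific hit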
M3R basal Ca ctr: second RGS4 inhibitor counter-screen in uninduced cells lacking carbachol; shares compounds with RGS4 block; HEK293 M3R/RGS4 non-induced, Fluo-4 calcium, no carbachol; normalised: buffer wells 0%, carbachol wells 100%; calcium response (agonist-mode artifact), % at 10 µM; 1,900 tested, 22% active; AID 493001;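 active = duplicate-averaged calcium rise in uninduced cells above buffer wells' mean plus 5 SD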
Starred values were filed as active, the others as inactive.

Screening N#Cc1ccc(CSc2nnc(-c3c[nH]c4ccccc34)n2-c2ccccc2)cc1 returned MrgX1 agonist inactive, MrgX1 antag inactive, RGS4 block inactive, MrgX1 allo act inactive, Kir21 block -0.14 and RGS4 pot inactive.
`Cc1cccc(C(=O)NCCNc2nc3cc(C)c(C)cc3cc2C)c1` gave MrgX1 agonist inactive, MrgX1 antag inactive, RGS4 block inactive, MrgX1 allo act inactive, Kir21 block -0.59, RGS4 pot inactive, RGS4 block valid inactive, M3R Ca ctr inactive and M3R basal Ca ctr inactive.
For CCn1c(=O)c([N+](=O)[O-])c(Cl)c2ccccc21 the results were MrgX1 agonist inactive, MrgX1 antag inactive, RGS4 block 6.58*, MrgX1 allo act 10.2*, Kir21 block -0.05, RGS4 pot inactive, RGS4 block valid 8.5%*, M3R Ca ctr inactive and M3R basal Ca ctr 9.5%*.
Screening O=C(/C=C/c1ccccc1Cl)c1ccccc(=O)c1O returned MrgX1 agonist inactive, MrgX1 antag inactive, RGS4 block 18*, MrgX1 allo act 8.08*, Kir21 block -0.96, RGS4 pot inactive, RGS4 block valid 44.5%*, M3R Ca ctr inactive and M3R basal Ca ctr 10.5%*.
CC(=O)C1=C(C)OC(N)=C(C#N)C1c1cc2cccc(C)c2nc1Cl (stereo unspecified) was read as MrgX1 agonist inactive, MrgX1 antag inactive, RGS4 block 6.84*, MrgX1 allo act inactive, Kir21 block 0.88, RGS4 pot inactive, RGS4 block valid 21.5%*, M3R Ca ctr 33.5%* and M3R basal Ca ctr inactive.
Screening COc1cccc2sc(Nc3nnc(-c4ccc(F)cc4)o3)nc12 returned MrgX1 agonist inactive, MrgX1 antag inactive, RGS4 block inactive, MrgX1 allo act inactive, Kir21 block 1.19 and RGS4 pot inactive.
Screening N#Cc1c(NC(=O)CSc2ncn[nH]2)sc2c1CCCC2 returned MrgX1 agonist inactive, MrgX1 antag inactive, RGS4 block 5.08*, MrgX1 allo act inactive, Kir21 block -0.04, RGS4 pot inactive, RGS4 block valid 8.5%*, M3R Ca ctr inactive and M3R basal Ca ctr inactive.
Cc1c([N+](=O)[O-])c(C(=O)Sc2ccc(Br)cc2)nn1C was read as MrgX1 agonist inactive, MrgX1 antag inactive, RGS4 block inactive, MrgX1 allo act inactive, Kir21 block -1.38 and RGS4 pot inactive.
Screening Cc1ccc(S(=O)(=O)Nc2ccccc2CNc2ccc(Br)cn2)cc1 returned MrgX1 agonist inactive, MrgX1 antag inactive, RGS4 block inactive, MrgX1 allo act inactive, Kir21 block -2.56 and RGS4 pot inactive.
Cc1sc(NC(=O)c2ccco2)nc1-c1ccccc1 was read as MrgX1 agonist inactive, MrgX1 antag inactive, RGS4 block 7.01*, MrgX1 allo act inactive, Kir21 block 2.33, RGS4 pot inactive, RGS4 block valid 31.0%*, M3R Ca ctr inactive and M3R basal Ca ctr inactive.
`CSc1nnc(NC(=O)c2ccc(S(=O)(=O)N(C)C)cc2)s1` gave MrgX1 agonist inactive, MrgX1 antag inactive, RGS4 block inactive, MrgX1 allo act inactive, Kir21 block -1.21 and RGS4 pot inactive.
`Oc1cccc2ccc(/C=C/c3c(F)cccc3Cl)nc12` gave MrgX1 agonist inactive, MrgX1 antag inactive, RGS4 block inactive, MrgX1 allo act inactive, Kir21 block -0.72 and RGS4 pot inactive.
For CC(C)(C)c1nn(-c2ccccc2)c2nc(Cl)c(C=O)cc12 the results were MrgX1 agonist inactive, MrgX1 antag inactive, RGS4 block 5.01*, MrgX1 allo act inactive, Kir21 block 0.08, RGS4 pot inactive, RGS4 block valid 13.0%*, M3R Ca ctr 30.0%* and M3R basal Ca ctr inactive.
`NC(=O)c1ccsc1NC(=O)CSc1nnc(C2CC2)n1Cc1ccccc1` gave MrgX1 agonist inactive, MrgX1 antag inactive, RGS4 block inactive, MrgX1 allo act inactive, Kir21 block 0.96 and RGS4 pot inactive.
Screening Cc1ccc(/C=N/NC(=O)Cc2c[nH]c3ccccc23)c(C)c1 returned MrgX1 agonist inactive, MrgX1 antag inactive, RGS4 block 6.9*, MrgX1 allo act inactive, Kir21 block -0.01, RGS4 pot inactive, RGS4 block valid 31.0%*, M3R Ca ctr inactive and M3R basal Ca ctr 42.0%*.
Screening O=C(Nc1cccc(N2C(=O)C=CC2=O)c1)c1cccs1 returned MrgX1 agonist 35*, MrgX1 antag inactive, RGS4 block 21.2*, MrgX1 allo act inactive, Kir21 block -5.94*, RGS4 pot inactive, RGS4 block valid 33.0%*, M3R Ca ctr inactive and M3R basal Ca ctr 47.5%*.
For Cc1ccc2nc(-c3ccc(N)cc3)sc2c1 the results were MrgX1 agonist inactive, MrgX1 antag inactive, RGS4 block 5.61*, MrgX1 allo act inactive, Kir21 block 1.03, RGS4 pot inactive, RGS4 block valid 16.0%*, M3R Ca ctr inactive and M3R basal Ca ctr inactive.
For CCOC(=O)c1nn(-c2ccccc2)c(=O)c2c(NC(C)=O)scc12 the results were MrgX1 agonist inactive, MrgX1 antag inactive, RGS4 block inactive, MrgX1 allo act inactive, Kir21 block 1.57 and RGS4 pot inactive.
`O=C(O)COc1ccc(/C=C2/SC(=S)N(Cc3ccccc3)C2=O)cc1` gave MrgX1 agonist inactive, MrgX1 antag inactive, RGS4 block inactive, MrgX1 allo act inactive, Kir21 block 1.3, RGS4 pot inactive, M3R Ca ctr 42.0%* and M3R basal Ca ctr inactive.
Screening CCOC(=O)CSC1=NC(=O)/C(=C/c2ccc(OC)cc2)S1 returned MrgX1 agonist inactive, MrgX1 antag inactive, RGS4 block 4.85*, MrgX1 allo act inactive, Kir21 block -3.18, RGS4 pot inactive, RGS4 block valid 33.5%*, M3R Ca ctr inactive and M3R basal Ca ctr 85.0%*.
